Assay results taken from ChEMBL document CHEMBL4431394, “Modifications of a Nanomolar Cyclic Peptide Antagonist for the EphA4 Receptor To Achieve High Plasma Stability” (ACS Med Chem Lett, 2016).
Peptide text beside a SMILES is read from it.

Assays:
[1] = Half life in mouse plasma assessed as remaining peptide antagonistic activity for inhibition of binding of alkaline phosphatase-fused ephrin-A5 to immobilized EphA4 Fc incubated for 3 days by ELISA; format: cell-free
Method in brief: (§1)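 Peptide was incubated in mouse plasma or rat CSF for various periods. The residual ability to inhibit ephrin-A5–EphA4 interaction was then measured by ELISA, and the half-life of active peptide was derived from the loss of activity over time.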

[2] = Stability in Sprague-Dawley rat CSF assessed as remaining peptide antagonistic activity for inhibition of binding of alkaline phosphatase-fused ephrin-A5 to immobilized EphA4 Fc incubated for 3 days by ELISA; format: tissue-based, Cerebrospinal fluid; conditions: in vitro, 72 h; method in brief: as §1
HT-22 = test: Cytotoxicity against mouse HT22 cells at 15 to 30 uM after 24 hrs by MTT assay; format: cell-based; conditions: ht-22, 24 h
Method in brief: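 HT22 neuronal cells were grown 24 h with 15 or 30 μM peptide, alongside controls receiving the matching DMSO concentration. Cell number was quantified by MTT, with averages ± SE from 5 measurements.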

Ephrin type-A receptor 4 = Ephrin type-A receptor 4 (Homo sapiens, UniProt P54764); test: Antagonist activity against human EphA4 receptor assessed as inhibition of binding of alkaline phosphatase-fused ephrin-A5 to immobilized EphA4 Fc by ELISA
Ephrin type-A receptor 4, sequence (P54764 whole entry, the tested form may be a part): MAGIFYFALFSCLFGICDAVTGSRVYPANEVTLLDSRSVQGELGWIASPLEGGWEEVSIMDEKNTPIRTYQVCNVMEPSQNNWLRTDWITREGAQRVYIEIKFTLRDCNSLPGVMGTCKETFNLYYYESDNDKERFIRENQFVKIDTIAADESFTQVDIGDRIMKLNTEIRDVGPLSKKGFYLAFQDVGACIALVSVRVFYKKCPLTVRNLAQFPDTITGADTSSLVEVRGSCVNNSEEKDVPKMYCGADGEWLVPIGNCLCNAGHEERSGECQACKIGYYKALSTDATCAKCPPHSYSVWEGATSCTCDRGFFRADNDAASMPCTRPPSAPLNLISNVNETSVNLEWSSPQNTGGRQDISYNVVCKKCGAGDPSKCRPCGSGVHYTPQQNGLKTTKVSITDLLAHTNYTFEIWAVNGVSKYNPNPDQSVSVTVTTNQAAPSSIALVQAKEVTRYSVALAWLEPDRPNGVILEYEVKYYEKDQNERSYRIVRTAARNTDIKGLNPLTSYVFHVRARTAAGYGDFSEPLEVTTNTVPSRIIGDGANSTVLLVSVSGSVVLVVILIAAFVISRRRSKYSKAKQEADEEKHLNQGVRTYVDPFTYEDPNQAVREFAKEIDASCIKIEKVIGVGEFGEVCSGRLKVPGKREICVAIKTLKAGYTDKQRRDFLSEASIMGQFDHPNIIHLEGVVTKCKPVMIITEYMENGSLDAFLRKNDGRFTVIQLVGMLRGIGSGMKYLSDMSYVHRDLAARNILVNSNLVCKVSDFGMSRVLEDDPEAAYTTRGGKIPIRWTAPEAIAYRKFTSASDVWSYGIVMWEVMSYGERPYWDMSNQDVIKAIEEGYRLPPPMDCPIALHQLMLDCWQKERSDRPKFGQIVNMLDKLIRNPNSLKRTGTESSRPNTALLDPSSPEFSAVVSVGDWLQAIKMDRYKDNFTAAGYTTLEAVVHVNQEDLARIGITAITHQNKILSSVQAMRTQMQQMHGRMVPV

| SMILES | half-life [1] | other results |
| --- | --- | --- |
| CC(C)[C@@H]1NC(=O)[C@@H](NC(=O)[C@H](Cc2ccc(O)cc2)NC(=O)CCCCN)CSSC[C@@H](C(N)=O)NC(=O)[C@H](CO)NC(=O)[C@H](Cc2c[nH]c3ccccc23)NC(=O)[C@H](CO)NC(=O)CCNC(=O)[C@H](CCCNC(=N)N)NC(=O)[C@H](Cc2ccc(O)cc2)NC1=O | > 3 days |  |
| CC(C)[C@@H]1NC(=O)[C@@H](NC(=O)[C@H](Cc2ccc(O)cc2)NC(=O)CCCCCN)CSSC[C@@H](C(N)=O)NC(=O)[C@H](CO)NC(=O)[C@H](Cc2c[nH]c3ccccc23)NC(=O)[C@H](CO)NC(=O)CCNC(=O)[C@H](CCCNC(=N)N)NC(=O)[C@H](Cc2ccc(O)cc2)NC1=O | > 3 days |  |
| CC(C)[C@@H]1NC(=O)[C@@H](NC(=O)[C@H](Cc2ccc(O)cc2)NC(=O)[C@@H]2CCCN2C(=O)[C@H](C)N)CSSC[C@@H](C(N)=O)NC(=O)[C@H](CO)NC(=O)[C@H](Cc2c[nH]c3ccccc23)NC(=O)[C@H](CO)NC(=O)CCNC(=O)[C@H](CCCNC(=N)N)NC(=O)[C@H](Cc2ccc(O)cc2)NC1=O | < 0.125 days |  |
| CC(C)[C@@H]1NC(=O)[C@@H](NC(=O)[C@H](Cc2ccc(O)cc2)NC(=O)CCN)CSSC[C@@H](C(N)=O)NC(=O)[C@H](CO)NC(=O)[C@H](Cc2c[nH]c3ccccc23)NC(=O)[C@H](CO)NC(=O)CCNC(=O)[C@H](CCCNC(=N)N)NC(=O)[C@H](Cc2ccc(O)cc2)NC1=O | 1.25 days |  |
| CC(=O)N1CCC[C@H]1C(=O)N[C@@H](Cc1ccc(O)cc1)C(=O)N[C@H]1CSSC[C@@H](C(N)=O)NC(=O)[C@H](CO)NC(=O)[C@H](Cc2c[nH]c3ccccc23)NC(=O)[C@H](CO)NC(=O)CCNC(=O)[C@H](CCCNC(=N)N)NC(=O)[C@H](Cc2ccc(O)cc2)NC(=O)[C@H](C(C)C)NC1=O | > 3 days |  |
| CC(C)[C@@H]1NC(=O)[C@@H](NC(=O)[C@H](Cc2ccc(O)cc2)NC(=O)[C@@H]2CCCN2)CSSC[C@@H](C(N)=O)NC(=O)[C@H](CO)NC(=O)[C@H](Cc2c[nH]c3ccccc23)NC(=O)[C@H](CO)NC(=O)CCNC(=O)[C@H](CCCNC(=N)N)NC(=O)[C@H](Cc2ccc(O)cc2)NC1=O | 0.625 days |  |
| CC(C)[C@@H]1NC(=O)[C@@H](NC(=O)[C@H](Cc2ccc(O)cc2)NC(=O)[C@@H]2CCCN2C(=O)[C@@H](C)N)CSSC[C@@H](C(N)=O)NC(=O)[C@H](CO)NC(=O)[C@H](Cc2c[nH]c3ccccc23)NC(=O)[C@H](CO)NC(=O)CCNC(=O)[C@H](CCCNC(=N)N)NC(=O)[C@H](Cc2ccc(O)cc2)NC1=O | > 3 days | Stability [2]: Stable |
| CC(C)[C@@H]1NC(=O)[C@@H](NC(=O)[C@H](Cc2ccc(O)cc2)NC(=O)CCCN)CSSC[C@@H](C(N)=O)NC(=O)[C@H](CO)NC(=O)[C@H](Cc2c[nH]c3ccccc23)NC(=O)[C@H](CO)NC(=O)CCNC(=O)[C@H](CCCNC(=N)N)NC(=O)[C@H](Cc2ccc(O)cc2)NC1=O | > 3 days |  |
| CC(C)[C@@H]1NC(=O)[C@@H](NC(=O)[C@H](Cc2ccc(O)cc2)NC(=O)CN)CSSC[C@@H](C(N)=O)NC(=O)[C@H](CO)NC(=O)[C@H](Cc2c[nH]c3ccccc23)NC(=O)[C@H](CO)NC(=O)CCNC(=O)[C@H](CCCNC(=N)N)NC(=O)[C@H](Cc2ccc(O)cc2)NC1=O | 0.25 days |  |
| CC(C)[C@@H]1NC(=O)[C@@H](NC(=O)[C@H](Cc2ccc(O)cc2)NC(=O)[C@@H]2CCCN2C(=O)CCN)CSSC[C@@H](C(N)=O)NC(=O)[C@H](CCC(=O)O)NC(=O)[C@H](Cc2c[nH]c3ccccc23)NC(=O)[C@H](CCC(=O)O)NC(=O)CCNC(=O)[C@H](CCCNC(=N)N)NC(=O)[C@H](Cc2ccc(O)cc2)NC1=O | > 3 days | Activity (HT-22): Non-Toxic |
| CNCC(=O)N[C@@H](Cc1ccc(O)cc1)C(=O)N[C@H]1CSSC[C@@H](C(N)=O)NC(=O)[C@H](CO)NC(=O)[C@H](Cc2c[nH]c3ccccc23)NC(=O)[C@H](CO)NC(=O)CCNC(=O)[C@H](CCCNC(=N)N)NC(=O)[C@H](Cc2ccc(O)cc2)NC(=O)[C@H](C(C)C)NC1=O | > 3 days |  |
| CC(=O)N[C@@H](C)C(=O)N1CCC[C@H]1C(=O)N[C@@H](Cc1ccc(O)cc1)C(=O)N[C@H]1CSSC[C@@H](C(N)=O)NC(=O)[C@H](CO)NC(=O)[C@H](Cc2c[nH]c3ccccc23)NC(=O)[C@H](CO)NC(=O)CCNC(=O)[C@H](CCCNC(=N)N)NC(=O)[C@H](Cc2ccc(O)cc2)NC(=O)[C@H](C(C)C)NC1=O | 3 days |  |
| CC(C)[C@@H]1NC(=O)[C@@H](NC(=O)[C@H](Cc2ccc(O)cc2)NC(=O)[C@@H]2CCCN2C(=O)CCN)CSSC[C@@H](C(N)=O)NC(=O)[C@H](Cc2c[nH]c3ccccc23)NC(=O)[C@H](CCC(=O)O)NC(=O)[C@H](CCC(=O)O)NC(=O)CCNC(=O)[C@H](CCCNC(=N)N)NC(=O)[C@H](Cc2ccc(O)cc2)NC1=O (HELM PEPTIDE1{[bAla].P.Y.C.V.Y.R.[bAla].E.E.W.C.[am]}$PEPTIDE1,PEPTIDE1,4:R3-12:R3$$$V2.0) |  | IC50 (Ephrin type-A receptor 4): > 10 µM |
